Published values of several laboratories.
Compare with care: the assays were run in different laboratories.

Structure (SMILES)	test	system	setting	endpoint	value
CC(=O)OCOC(=O)C1CC(C)(C)N([O])C1(C)C (stereo not shown)	chemical stability	bovine, serum	–	half-life	0.567 h
CC(C)(C)c1ccc(O)c(CN(Cc2cc(C(C)(C)C)ccc2O)C2CCC(NC(N)=O)CC2)c1 (stereo not shown)	–	male C57BL/6 mouse, plasma	intraperitoneal, 10 mg/kg, single dose	Vd	3.7 L
CC[C@H](C)[C@@H]1NC(=O)[C@@](C)(NC(=O)[C@H](CCCNC(=N)N)NC(=O)[C@H](CC(C)C)NC(=O)[C@@H](NC(=O)[C@H](CCC(N)=O)NC(=O)[C@H](CC(C)C)NC(C)=O)[C@@H](C)O)CCCC=CCCC[C@@](C)(C(=O)N[C@@H](CC(C)C)C(=O)N[C@@H](Cc2ccc3ccccc3c2)C(N)=O)NC(=O)[C@H](CCCNC(=N)N)NC(=O)[C@H](CCC(N)=O)NC1=O	–	male BALB/c mouse, plasma	intravenous, 15 mg/kg	Vd	0.0946 L/kg
COc1ccc([C@@H]2CN(C(=O)[C@@H](O)CO)C[C@@]2(C)[C@@H](C)O)cc1OC1CN(c2ccc(C)cn2)C1	–	human, plasma	oral, 30 mg, single dose, healthy volunteers	half-life	12.3 h
CC[C@H](C)[C@H](NC(=O)[C@H](CCC(=O)O)NC(=O)[C@H](CO)NC(=O)[C@@H](NC(=O)[C@@H](N)CO)C(C)C)C(=O)N[C@@H](CCC(N)=O)C(=O)N[C@@H](CC(C)C)C(=O)N[C@@H](CCSC)C(=O)N[C@@H](Cc1cnc[nH]1)C(=O)N[C@@H](CC(N)=O)C(=O)N[C@@H](CC(C)C)C(=O)NCC(=O)N[C@@H](CCCCN)C(=O)N[C@@H](Cc1cnc[nH]1)C(=O)N[C@@H](CC(C)C)C(=O)N[C@@H](CC(N)=O)C(=O)N[C@@H](CO)C(=O)N[C@@H](CCSC)C(=O)N[C@@H](CCC(=O)O)C(=O)N[C@@H](CCCN=C(N)N)C(=O)N[C@H](C(=O)N[C@@H](CCC(=O)O)C(=O)N[C@@H](Cc1c[nH]c2ccccc12)C(=O)N[C@@H](CC(C)C)C(=O)N[C@@H](CCCN=C(N)N)C(=O)N[C@@H](CCCCN)C(=O)N[C@@H](CCCCN)C(=O)N[C@@H](CC(C)C)C(=O)N[C@@H](CCC(N)=O)C(=O)N[C@@H](CC(=O)O)C(=O)N[C@H](C(=O)N[C@@H](Cc1cnc[nH]1)C(=O)N[C@@H](CC(N)=O)C(=O)N[C@@H](Cc1ccccc1)C(=O)O)C(C)C)C(C)C	chemical stability, HPLC	aqueous buffer	0.5 mg/mL, 10 min, pH 6.5	compound remaining	100%
CC(=O)N[C@@H](Cc1ccccc1)C(=O)N[C@@H](Cc1ccccc1)C(=O)N1CCC[C@H]1C(=O)N[C@@H](CC(C)C)C(=O)NCC(=O)N[C@@H](CC(C)C)C(=O)N[C@@H](C)C(=O)NCC(=O)N[C@@H](CC(=O)O)C(=O)N[C@@H](CC(=O)O)C(=O)O	chemical stability	human, plasma	1 mM, pH 7.4	half-life	20.7 h
C[C@]1(c2nc3c(C(N)=O)cccc3[nH]2)CCCN1	–	male rhesus monkey, plasma	oral, 5 mg/kg, single dose	AUC(0-inf)	3.7 µM·h
CC(C)(O)c1ccccc1-c1ccc2[nH]c(/C=C/c3ccc(C(F)(F)F)cc3)nc2c1	–	male human, plasma	oral, 30 mg, single dose, fasted, healthy volunteers	half-life	82.6 h
COCCOc1cnc2ccn([C@H](C)c3nnc4c(F)cc(-c5cnn(C)c5)cn34)c(=O)c2c1	–	human, plasma	oral, 400 mg, multiple doses, once daily, patients	half-life	7.7 h
CC(C)n1cc(C#N)c2cc(-n3cc(C(=O)O)cn3)ccc21	–	human, plasma	oral, 25 mg, single dose, fasted, healthy volunteers	half-life	8.1 h
